# Screening data as filed in PubChem BioAssay.
# PHOSPHO1 block – PHOSPHO1 (human) inhibition; inhibition, % at 13.3 µM; hit rate 1.1% among 290,000; recombinant PHOSPHO1, absorbance phosphatase assay; Q8TCT1; in the data active = inhibition above about 60%
# HCV core dimer – blocks dimerization of HCV core protein; AID 1899; TR-FRET GST/Flag-core106 dimerization, 1536-well; hit rate 0.33% among 300,000; inhibition, % at 5 µM;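 active = inhibition above the mean of all tested compounds plus 3 SD, set per screening campaign, cut at about 45% in these data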
#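 Test system: GST/Flag-tagged HCV core106 proteins; Medium: KF-containing HEPES buffer, pH 7.45, DTT, CHAPS, BSA; Times: compound-protein-antibody incubation 4 h at 22.5 °C; Detection: TR-FRET 671 and 617 nm emission; Benchmarks: wells lacking GST-core106 and wells with excess unlabelled core106.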
# HSF1 activator – increases HSF-1 driven luciferase reporter signal; NIH3T3-HGL HSF-1 luciferase reporter, MG132, 8 h; 100% = twice DMSO control signal; activation, % at 9 µM; hit rate 1.7% among 300,000; AID 504408;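 active = mean replicate activation of at least 50% with a set share of replicates each reaching 50%; inconclusive = only one of those two conditions met; inactive = mean below 50% and too few replicates reaching it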;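 also: 0% = median of the neutral control wells and 100% = twice that signal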
# HSF1 inh – HSF1 inhibition; NIH3T3-HGL HSE-luciferase, MG132-induced, luminescence 8 h; hits give low values; activity change, negative = inhibition, % at 7.5 µM (by protocol); hit rate 0.77% among 300,000;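 active = more than half of replicate wells show activity change below -50%, luminescence cut by over half; inconclusive = some wells, but at most half, below -50%; inactive = no replicate well below -50%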;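 also: luciferase reports HSF-1 transcriptional activity via heat shock element; 0% = median of DMSO wells and -100% = zero luminescence signal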
# AI-2 QS mod – modulates the Vibrio harveyi AI-2 quorum sensing system. Vibrio harveyi JMH597 AI-2 luminescence/OD600 ratio, 9 h; hits give low values; strain lacks LuxN and CqsS sensors; 0 = neutral-control median. activity change, % at 7.5 µM. hit rate 0.4% among 300,000. AID 2094; in the data active = activity change below about -75%, passing the limit was not always enough; inconclusive = no clear call, values can overlap the other calls;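 also: luminescence divided by OD600 gain over 9 h not by final OD600 alone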
# ALR H2O2 inh – human ALR oxidase inhibition via reduced H2O2 | AID 485317 | purified ALR, DTT oxidation, H2O2 HRP-luminol luminescence | hit rate 3.8% among 290,000 | inhibition, % (concentration not given with the values) | P55789;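 active = mean replicate inhibition above about 79%, with every replicate also reaching it, limit read from the data; inconclusive = only one of the two criteria met; inactive = mean below limit and not every replicate reaching it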
# Target sequence (P55789 whole entry, looked up): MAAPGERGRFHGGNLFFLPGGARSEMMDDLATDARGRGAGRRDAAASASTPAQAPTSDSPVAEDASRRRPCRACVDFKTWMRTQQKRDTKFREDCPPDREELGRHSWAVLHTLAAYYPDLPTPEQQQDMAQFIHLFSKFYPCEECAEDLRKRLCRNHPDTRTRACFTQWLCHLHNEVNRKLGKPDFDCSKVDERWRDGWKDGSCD
# Active calls of the source: *; ? = inconclusive; nt = not tested or not shown. Sampled rows, rich in hits. Any-hit rate of the full collection: about 6.8%.
SMILES,PHOSPHO1 block,HCV core dimer,HSF1 activator,HSF1 inh,AI-2 QS mod,ALR H2O2 inh
Cc1ccc(NC(=O)CSCC(=O)NC2(C)CCS(=O)(=O)C2)cc1 (stereo not given),nt,nt,nt,nt,nt,99*
Cc1occc1C(=O)N/N=C/c1ccc(N(C)C)cc1,4,-23,?,37,22,94*
CC(C)CC(=O)Nc1ccc2c(c1)oc1ccccc12,34,0,62*,32,-4,-5
COc1ccccc1NCCC(=O)OCC(=O)NCc1ccco1,3,58*,3,5,6,99*
Cc1c(C(=O)OCC(=O)Nc2c(C)n(C)n(-c3ccccc3)c2=O)oc2ccccc12,25,-7,2,2,20,99*
CCOC(=O)C(C(=O)Nc1cccc(C)c1)C1CCCCC1 (stereo not given),11,-15,20,17,28,1
Oc1c(C(Nc2ccccn2)c2ccccn2)ccc2cccnc12 (stereo not given),31,-4,-19,-20,?,25
CC1=C/C(=N\NC(=O)c2cccs2)CC(C)(C)C1,19,-3,62*,54,-3,-5
CCCNC(=O)CN1CCN(c2cc3ccccc3c(Cl)n2)CC1,27,-21,8,-4,7,-1
Cc1ccc(CNC(=O)c2nccnc2C(=O)O)cc1,56,-2,7,-2,22,-6
Cn1c(N/N=C/c2cc3ccccc3nc2Cl)nc2ccccc21,-16,-24,-50,-46,44,nt
O=C1CC(c2ccc(F)cc2)CC2=C1C(c1ccc([N+](=O)[O-])o1)Nc1ccccc1N2 (stereo not given),-2,3,-3,9,-13,nt
CC1(C)CC(=O)C(C=NCCc2ccccn2)=C(O)C1,20,-5,3,3,13,1
COc1ccc(/C=C2\CCc3c2nc2ccccc2c3C(=O)O)cc1OC,25,-5,20,16,35,-10
COc1cc(NC(=O)N2c3ccccc3Sc3ccccc32)c(C(=O)O)cc1OC,24,-44,21,2,29,99*
CCOc1ccccc1NC(=O)CCCNC(=O)c1ccc(Cl)cc1,31,-4,5,4,-6,nt
Cc1ccc(-c2noc(C3CCCN(C(=O)c4cccc([N+](=O)[O-])c4)C3)n2)o1 (stereo not given),-16,-3,29,23,-17,8
COc1ccc(OC)c2sc(N(CCCN(C)C)C(=O)c3ccc(S(=O)(=O)N4CCc5ccccc5C4)cc3)nc12,nt,-11,-69,-69*,3,-4
CSc1ccc(/C=N/NC(=O)c2ccc(O)cc2)cc1,8,-2,18,7,26,0
CCOC(=O)c1nn(-c2ccc3c(c2)OCCO3)cc1O,-6,-1,44,21,19,7
CC(=O)Nc1cccc(C(=O)OCC(=O)NNC(=O)c2cccs2)c1,nt,0,2,-2,15,-20
Nc1ccn(Cc2ccccc2)n1,16,-2,15,-3,22,8
CC1(c2ccc(OC(F)F)cc2)NC(=O)N(CC(=O)Nc2ccc(OC(F)F)cc2)C1=O (stereo not given),45,6,0,19,-93*,-5
O=C(O)c1ccc(COc2ccc(/C=N/NC(=O)c3cccs3)cc2)cc1,77*,-3,13,-6,16,11
Cc1ccc(-c2csc(C3=C(O)CN(NC(=O)c4ccc([N+](=O)[O-])cc4)C3=N)n2)cc1,42,48*,-1,4,12,10
Cn1c(Cc2c[nH]c3ccccc23)n[nH]c1=S,89*,-5,1,0,3,2
CN(C)CCCN1c2ccccc2Sc2ccccc21,-6,-26,3,-8,13,98*
C/C(N)=C(/C#N)C(=O)CSc1nncn1-c1ccccc1,68*,2,12,-6,36,-2
O=C1CC(Nc2ccc(N3CCOCC3)cc2)C(=O)N1c1ccccc1 (stereo not given),-34,3,-2,-3,14,99*
